# A selection: hits, their analogues and other compounds. The true share with any hit is near 3.7%.
# KCNK9 block: human KCNK9 channel inhibition; actives 1.2% (n = 310,000); B-score at 10 µM; AID 488922; HEK293 KCNK9, FluxOR thallium flux fluorescence; active compounds read low;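 active = ratio B-score over 3 SD below the library mean, with starting fluorescence within 5 SD of its mean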;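 also: negative B-score means less thallium flux so channel inhibition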
# Target sequence (Q9NPC2 whole entry, looked up): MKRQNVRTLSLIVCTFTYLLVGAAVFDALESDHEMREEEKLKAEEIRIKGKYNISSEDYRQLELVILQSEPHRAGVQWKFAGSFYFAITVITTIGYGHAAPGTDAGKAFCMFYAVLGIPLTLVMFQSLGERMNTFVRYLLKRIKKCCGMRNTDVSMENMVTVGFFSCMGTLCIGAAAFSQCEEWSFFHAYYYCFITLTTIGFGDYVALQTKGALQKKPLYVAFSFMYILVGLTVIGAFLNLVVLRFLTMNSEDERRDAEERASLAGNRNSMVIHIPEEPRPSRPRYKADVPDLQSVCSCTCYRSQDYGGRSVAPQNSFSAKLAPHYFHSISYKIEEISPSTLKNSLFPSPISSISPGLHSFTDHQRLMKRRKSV
# hERG rescue: hERG (human) protection from proarrhythmic block; CHO-hERG, FluxOR thallium flux, dofetilide IC70 present; AID 1511; activation (rescue from dofetilide block), less the hit threshold, % at 10 µM; actives 0.51% (n = 310,000); Q12809;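 active = activation above the mean of controls blocked by dofetilide plus 5 SD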;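 also: thallium influx through hERG after potassium depolarization seen as dye fluorescence rise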
# Kir21 block: blocks the mouse Kir2.1 inward-rectifier potassium channel; P35561; actives 0.85% (n = 310,000); B-score at 10 µM; HEK293-Kir2.1, FluxOR thallium flux fluorescence; active compounds read low;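 active = fluorescence ratio B-score at or below minus 3 SD of library scores, with starting-brightness B-score within 2 SD, cut at about -4.2 in these data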;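 also: channel flux triggered by added potassium and thallium sulfate stimulus; B-score of peak minus minimum fluorescence over baseline after thallium stimulus; more negative B-score means stronger Kir2.1 block with less thallium influx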
# KCNK3 inh: human KCNK3 channel inhibition, primary screen. B-score at 10 µM. CHO-KCNK3 thallium flux, FluxOR fluorescence; active compounds read low. AID 602410. O14649. actives 0.84% (n = 340,000);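 active = B-score under library mean minus 4 SD, starting fluorescence ratio at most library mean plus 5 SD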;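 also: more negative B-score means stronger inhibition of thallium flux through KCNK3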
# KCNQ1 pot: human KCNQ1 channel potentiation or activation; B-score at 10 µM; P51787; CHO-K1 KCNQ1, thallium flux FluxOR fluorescence; active compounds read high; actives 0.35% (n = 310,000);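 active = fluorescence ratio B-score, a plate-corrected score, at least three library SD, with initial intensity B-score within 5 SD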
#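 Assay system: CHO-K1 cells stably expressing KCNQ1. Medium: assay buffer for compound exposure, DMSO matched across wells. Timing: 37 °C overnight plating, 90-min dark dye load, 20-min compound pretreatment. Signal: kinetic FluxOR fluorescence, 10 s baseline plus 110 s post-stimulus.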
# KCNQ1 block: inhibitors of human KCNQ1 potassium channel; actives 1.3% (n = 310,000); CHO-K1 KCNQ1, FluxOR thallium flux fluorescence; active compounds read high; B-score at 10 µM; AID 2642; P51787;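 active = compounds whose thallium flux B-score, printed positive for inhibition, exceeds three library SD while starting fluorescence stays within three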;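 also: channel opened by potassium depolarization with thallium stimulus after 20 min compound exposure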
# Numbers without * were called inactive; i = inactive; x = not tested or not shown.
SMILES,KCNK9 block,hERG rescue,Kir21 block,KCNK3 inh,KCNQ1 pot,KCNQ1 block
Cc1ccc(-c2nc3ncccc3o2)cc1NC(=O)c1cc2ccccc2o1,i,-5,1.7,i,i,i
CCCn1c(SCC(=O)N2CC(=O)Nc3ccccc32)nc2ccccc21,i,-10,-6.9*,i,i,i
Cc1[nH]n(-c2ncc(-c3ccccc3)s2)c(=O)c1C(c1ccc(Br)cc1)C(C#N)C#N (centres undefined),i,-11,-5.6*,i,i,i
CSC1=C(C#N)C(CC(C)C)C(C(C)=O)=C(C)N1 (centres undefined),i,-2,-6.5*,i,i,i
CCC(=O)Nc1ccc2c(c1)ncn2-c1ccc(C)cc1,i,-12,-0.5,i,i,i
CC1=CC(C)(C)N(C(=O)CCl)c2cc(C)ccc21,i,-19,-2.7,i,i,i
Cc1ccc(C)c(NC(=O)CN(C)C(C)C(=O)N2CC(C)CC(C)C2)c1 (centres undefined),x,x,x,i,x,x
O=C(CCCCC(=O)NNC(=O)COc1ccccc1)NNC(=O)COc1ccccc1,i,-4,0,i,i,i
OCCNCc1cc(Br)ccc1OCc1ccc(Cl)cc1,i,-24,-5*,i,i,i
COc1cc(/C=C2\SC(=O)N(c3ccccc3Cl)C2=O)cc([N+](=O)[O-])c1O,i,-11,1.5,i,i,10*
CCN(CC)c1ccc(/C=N/N2CCN(Cc3ccccc3Cl)CC2)c(O)c1,i,-7,-1.6,i,i,i
COc1ccc(-c2[nH]ncc2CN(CCO)CC23CC4CC(CC(C4)C2)C3)c(OC)c1,i,-16,-5.6*,i,i,i
CC(Oc1cccc(Cl)c1)C(=O)Nc1cc(S(=O)(=O)N2CCOCC2)ccc1N1CCCC1 (centres undefined),i,-16,-0.93,i,i,i
CN(C)C(=O)COc1ncnc2scc(-c3ccc(F)cc3)c12,i,-7,0.05,i,i,i
CCOc1cc(CNCC(C)C)cc(Cl)c1OCc1ccccc1,i,-34,-14*,i,i,i
CCOc1cc(C)c(Cl)cc1S(=O)(=O)NCc1ccc2c(c1)OCO2,i,-5,-6.6*,i,i,i
CN1CCN(C(CNC(=O)C(=O)NC2CCCC2)c2ccc(F)cc2)CC1 (centres undefined),i,-9,-1.2,i,i,i
COc1cccc(CN(C)C(=S)Nc2ccc(C)c(C)c2)c1,i,4.7*,0.05,i,i,i
COc1ccc(C(=O)CSc2nc(N)nc(SC)c2C#N)cc1,i,-21,0.01,i,i,i
Clc1ccc(Cn2c(-c3cccnc3Cl)nc3ccccc32)cc1,i,-13,-5.3*,i,i,i
OCCN(CCO)c1ccc(C(c2ccc(Cl)cc2)c2ccc(N(CCO)CCO)cc2Cl)c(Cl)c1,i,-4,-0.03,i,8*,i
CCOc1ccc(-n2cc(-c3ccccc3)c3c(=O)[nH]cnc32)cc1,i,-9,1.7,i,i,i
COc1ccc(/C=N/NC(=O)CC2N=C(Cc3ccccc3)NNC2=O)cc1OC (centres undefined),i,-9,0.4,i,i,i
COc1ccc(S(=O)(=O)Nc2cc3c(C(C)=O)c(C)oc3c3ccccc23)cc1,-7.3*,-11,0.93,i,i,i
CC(C)(C)OC(=O)N1CCC[C@H]1c1nnc(SCc2ccc(Cl)cc2)o1,i,-11,-7.5*,i,i,i
SMILES,KCNK9 block,hERG rescue,Kir21 block,KCNK3 inh,KCNQ1 pot,KCNQ1 block
O=C(Nc1nc(-c2ccccc2)cs1)c1ccco1,i,-12,-0.1,i,i,i
COc1ccc(/C=C/CN2CCCC(CCC(=O)NCc3ccc(F)c(F)c3)C2)cc1 (centres undefined),i,-15,-4.9*,i,i,i
O=C(NC(=S)N(CC1CCC1)CC1CCCO1)c1cccc([N+](=O)[O-])c1 (centres undefined),i,7.9*,0.37,i,16*,i
Nc1ccc(C(=O)N2CCN(S(=O)(=O)c3ccc4c(c3)OCCCO4)CC2)cc1[N+](=O)[O-],x,x,x,i,x,x
O=C(CCCC(=O)Nc1cccc(Br)c1)N/N=C/c1cc([N+](=O)[O-])ccc1O,i,-9,-2.7,i,i,7*
Cc1ccccc1Cn1ccc(=NCc2ccccc2)cc1,i,-11,-5.5*,x,i,i
C/C=C/c1ccc(OCC(O)CNCCc2ccc(OC)cc2)c(OC)c1 (centres undefined),i,-11,-6*,i,i,i
O=C(c1ccc(Cl)s1)N1CCCC(N2CCN(c3ccc(F)cc3)CC2)C1 (centres undefined),i,-10,-0.06,i,i,i
COc1cc2c(cc1OC)CN(c1ccc(-c3ccccc3OC)nn1)CC2,i,-11,-0.05,i,i,i
CSc1nnc(C)c(/C=C/NOCc2ccc(Cl)cc2)n1,i,-6,0.26,i,i,i
CC(=O)Nc1ccc(NC(=O)c2cccc3c2-c2ccccc2C3=O)cc1,i,-7,0.94,i,i,i
COc1ccc(-c2nnc(Nc3nc4c(OC)cccc4s3)o2)cc1,i,12*,-0.01,i,50*,i
C/C(=N\Nc1nc(-c2ccccc2O)nc2ccccc12)c1ccccc1,i,-17,0.05,i,i,i
O=C(NCCOc1ccccc1F)c1cc(F)c(F)cc1Cl,i,2,1.4,i,i,i
CCOC(=O)C1=C(C)N=c2s/c(=C/c3ccc(OCC(=O)O)cc3)c(=O)n2C1c1ccc(OC)cc1OC (centres undefined),i,-7,0.38,i,i,6*
Cc1ccccc1OCCC(=O)OCC(=O)NCCc1ccccc1,i,-15,0.42,i,i,i
COc1cccc(C(=O)CC(=O)C(=O)Nc2ccc(C)cc2Cl)c1,i,31*,-0.01,i,i,i
O=C(NC(=Nc1nc2ccccc2o1)NC(=O)c1ccccc1)c1ccccc1,i,-9,-0.19,i,i,i
O=C(NC(=S)N1CCN(c2ccc(O)cc2)CC1)c1cccs1,i,-10,-1.2,i,i,i
Cc1cccc(NC(=S)NNC(=O)Cc2ccccc2)c1,i,-13,-3.3,i,i,i
C=C(C)COc1ccc(-c2nc(N)ncc2Oc2ccc(OC)cc2)c(O)c1,i,-13,-0.31,i,i,i
Cc1cc2n(n1)C(c1ccc3c(c1)OCO3)Nc1ccccc1-2 (centres undefined),i,-17,1.5,i,i,i
CCC1CCCCN1C(=S)NC(=O)c1ccc([N+](=O)[O-])cc1 (centres undefined),i,16*,1.6,i,18*,i
CCN(c1cccc(C)c1)S(=O)(=O)c1cnc[nH]1,i,5.3*,-3.4,i,i,i
C[C@H](CO)N1C[C@H](C)[C@@H](CN(C)C(=O)Nc2ccc(C(F)(F)F)cc2)Oc2c(NC(=O)Nc3ccc4c(c3)OCO4)cccc2C1=O,x,x,x,-9*,x,x
